Results of several laboratories.
Protocols differ between the studies behind these lines.

SMILES | target or system | test | test system | setting | measurement | result
Nc1c2c(nc3c1C(c1ccc(Cl)c(Cl)c1)c1ccc(OCC(=O)c4ccc(Cl)cc4)cc1O3)CCCC2 (stereo not shown) | SH-SY5Y | cell growth or viability, MTT |  | 6.3 µM | viability | 71.6%
CCCCCCCCCCOc1cc2c(O)c(C(=O)OCC)cnc2cc1OCC | CHO | cell growth or viability |  | 72 h | IC50 | > 100 µM
COc1cc2c(cc1C(=O)Nc1ccc(C(C)(C)C)cc1)CCCCC2 | NHDF | cell growth or viability, ATP luminescence |  | 24 h | CC50 | 148 µM
COC(=O)C1CCN(C(=O)c2ccc(NCc3cnc4nc(N)nc(N)c4n3)cc2)CC1 | Cytochrome P450 2C9 (CYP2C9, Homo sapiens, UniProt P11712) | enzyme activity, inhibitor, luciferase |  | 10 µM | inhibition | -7.15%
C[C@]12CC[C@H](O)CC1=CC[C@@H]1[C@@H]2CC[C@]2(C)C(n3cnc4ccccc43)=CC[C@@H]12.Cl |  |  | mouse, plasma | oral, 10 mg/kg | AUC(0-t) | 26.1 ng·h/mL
CCC[C@@](N)(CO)CCc1ccc(OCCCCCC(C)C)cc1 |  |  | mouse, plasma | oral, 10 mg/kg | AUC(0-t) | 0.227 µM·h
C[C@]12CC[C@H](n3ccnc3)CC1=CC[C@@H]1[C@@H]2CC[C@]2(C)C(n3cnc4ccccc43)=CC[C@@H]12.Cl |  |  | male CD-1 mouse, plasma | oral, 10 mg/kg | bioavailability | > 100%
COc1ccc(S(=O)(=O)Oc2ccc3c(c2)Oc2nc4c(c(N)c2C3c2cccc(OC)c2)CCCC4)cc1 (stereo not shown) | SH-SY5Y | cell growth or viability, MTT |  | 100 µM | viability | 48.9%
Cc1cc(C)nc(Nc2ncc(C(=O)NCCc3c(C)[nH]c4ccccc34)cn2)c1 |  | chemical stability | simulated intestinal fluid | 10 µM, pH 6.8 | half-life | 197 min
Nc1c2c(nc3c1C(c1cccc([N+](=O)[O-])c1)c1ccc(OS(=O)(=O)c4ccc(F)cc4)cc1O3)CCCC2 (stereo not shown) | SH-SY5Y | cell growth or viability, MTT |  | 6.3 µM | viability | 63.4%
CCCCCn1cc(C(=O)Nc2cccc3ccccc23)c2ccccc21 |  | metabolic stability | Sprague-Dawley rat, liver microsomes | 1 µM, pH 7.4 | half-life | 2.21 min
Nc1c2c(nc3c1C(c1ccc(Cl)c(Cl)c1)c1ccc(OCC(=O)c4ccccc4)cc1O3)CCCC2 (stereo not shown) | SH-SY5Y | cell growth or viability, MTT |  | 25 µM | viability | 45.9%
O=C(Nc1ccc(Cl)cc1)Nc1cccc(-c2cccc(N3CCCC3)n2)c1 |  | metabolic stability | rat, liver microsomes | pH 7.4 | half-life | 13.4 min
